Compound activity: PubChem, several laboratories
The list is not random: actives were taken first. Their share in the collection is about 3%.
SR-BI HDL uptake – mouse SR-BI HDL lipid transfer inhibition | ldlA[mSR-BI] CHO cells, DiI-HDL uptake fluorescence, 3 h | Q61009 | AID 488896 | inhibition, % at 12.5 µM | 320,000 tested, 0.96% active;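 active means mean replicate inhibition of at least 70% and a set share of replicates each scoring 70 or more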;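 further: 0% = median of neutral control wells and 100% = median of positive control wells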
Kir21 block – inhibitors of mouse Kir2.1 inward-rectifier potassium channel. B-score at 10 µM. 310,000 tested, 0.85% active. AID 1672. HEK293-Kir2.1, FluxOR thallium flux fluorescence; active compounds read low. P35561;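 active means fluorescence ratio B-score at or below minus 3 SD of library scores, with starting-brightness B-score within 2 SD, cut at about -4.2 in these data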;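 further: channel flux triggered by added potassium and thallium sulfate stimulus; B-score of peak minus minimum fluorescence over baseline after thallium stimulus; more negative B-score means stronger Kir2.1 block with less thallium influx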
Target sequence (P35561 whole entry, looked up): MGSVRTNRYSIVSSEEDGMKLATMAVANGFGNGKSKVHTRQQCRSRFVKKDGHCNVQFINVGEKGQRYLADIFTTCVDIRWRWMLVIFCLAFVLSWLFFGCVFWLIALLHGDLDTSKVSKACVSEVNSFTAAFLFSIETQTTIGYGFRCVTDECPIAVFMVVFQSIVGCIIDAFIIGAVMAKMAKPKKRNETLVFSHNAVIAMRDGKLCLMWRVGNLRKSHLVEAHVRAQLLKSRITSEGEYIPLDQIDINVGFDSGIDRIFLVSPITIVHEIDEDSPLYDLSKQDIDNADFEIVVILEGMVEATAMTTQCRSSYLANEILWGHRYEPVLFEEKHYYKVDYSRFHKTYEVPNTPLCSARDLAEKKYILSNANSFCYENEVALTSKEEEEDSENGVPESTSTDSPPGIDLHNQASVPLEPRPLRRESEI
ANO1 block – blocks the mouse calcium-activated chloride channel TMEM16A. HEK293 TMEM16A/YFP iodide influx fluorescence, ionomycin. Q8BHY3. 310,000 tested, 1.2% active. normalized B-score (activity score, 25-100; higher = stronger inhibition) at 10 µM;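 active means ratio plate-corrected score three or more library SD toward inhibition, starting fluorescence score within five deviations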;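 further: score derived from kinetic fluorescence span divided by baseline fluorescence per well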
DNA FID counter – displaces DNA intercalator in HCV helicase counter-screen | DNA fluorescent intercalator displacement, fluorescence | inhibition, % at 7.9 µM | 290,000 tested, 0.17% active; in the data active means inhibition above about 37%;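 further: 0% = vehicle and 100% = reference compound; higher means more ethidium bromide displaced from hairpin DNA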
TMEM16A act – activates or potentiates the mouse TMEM16A chloride channel | Q8BHY3 | HEK293 TMEM16A/YFP-H148Q/I152L, iodide quench fluorescence; active compounds read low | B-score at 10 µM | 340,000 tested, 0.3% active;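 active means fluorescence-ratio B-score plate-corrected deviation score at least 3 library SD below zero, with starting fluorescence score within 5 deviations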;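 further: channel opened by trigger with iodide after compound preincubation; score built on the fluorescence ratio of max minus min over baseline; more negative score means more quench and so TMEM16A activation or potentiation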
SR-BI uptake up – SR-BI HDL lipid transfer activation. CHO ldlA[mSR-BI] cells, DiI-HDL uptake fluorescence, 3 h; 100 = double the neutral-control signal. activation, % at 12.5 µM. 320,000 tested, 0.096% active;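 active means mean replicate activation of at least 60% and every replicate at or above 60%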;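 further: 0% = median plate neutral-control signal and 100% = twice that signal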
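material = CHO ldlA[mSR-BI] cells | medium = Ham's F12 with 0.5% BSA, HEPES 25 mM, pH 7.4 | reagent = fluorescent DiI-HDL, 10 µg/mL final | compound dosing = single-point compound dose | incubation = 3 h, 37 °C | measured by = bottom-read fluorescence, 550/595 nm | measure = HDL uptake via cellular fluorescence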
The depositor's hits bear a star.

For CC1(C)CC2CC(C)(CN2S(=O)(=O)c2cccc(C(N)=O)c2)C1 (configuration not stated) the results were SR-BI HDL uptake -2, TMEM16A act inactive and SR-BI uptake up 2.
Screening Nc1c(S(=O)(=O)c2ccccc2)c2nc3ccccc3nc2n1Cc1ccco1 returned SR-BI HDL uptake -2, Kir21 block -2.4, ANO1 block inactive, DNA FID counter -7, TMEM16A act inactive and SR-BI uptake up 2.
`O=C(Cn1c(=O)oc2ccccc21)N1CCN(S(=O)(=O)c2ccccc2)CC1` gave SR-BI HDL uptake 9 and TMEM16A act inactive.
For O=C(CSc1ncccn1)NC(=O)c1ccccc1 the results were SR-BI HDL uptake -34, Kir21 block -0.02, ANO1 block inactive, DNA FID counter 2, TMEM16A act inactive and SR-BI uptake up 34.
Cc1ccc2[nH]c(C(=O)N/N=C/c3ccccc3O)c(C)c2c1 was read as SR-BI HDL uptake 132*, Kir21 block -2.8, ANO1 block inactive, DNA FID counter -7, TMEM16A act inactive and SR-BI uptake up -132.
`O=C(N/N=C/c1cn(-c2cccs2)nc1-c1ccccc1)c1ccccc1Br` gave SR-BI HDL uptake -4, Kir21 block 1.6, ANO1 block inactive, DNA FID counter 4, TMEM16A act inactive and SR-BI uptake up 4.
For N#Cc1ccsc1NC(=O)CCc1ccccc1 the results were SR-BI HDL uptake -5, Kir21 block 2, ANO1 block inactive, DNA FID counter 0, TMEM16A act inactive and SR-BI uptake up 5.
`COc1ccc2[nH]c(=O)c(CN(C3CCCCC3)C(c3nnnn3Cc3ccco3)C(C)C)cc2c1` (configuration not stated) gave SR-BI HDL uptake 8, Kir21 block -3, ANO1 block 100*, DNA FID counter -26, TMEM16A act inactive and SR-BI uptake up -8.
Screening OCC1(CCOc2ccccc2)CCN(Cc2ccncc2)CC1 returned SR-BI HDL uptake -3, Kir21 block 0.82, ANO1 block inactive, DNA FID counter -5, TMEM16A act inactive and SR-BI uptake up 3.
O=[N+]([O-])c1ccc(NC(=S)NCCc2ccccc2)cc1 was read as SR-BI HDL uptake -12, Kir21 block -0.52, ANO1 block 100*, DNA FID counter 13, TMEM16A act inactive and SR-BI uptake up 12.
`O=C(N/N=C/c1cc([N+](=O)[O-])ccc1O)c1cccc(N2CCCC2=O)c1` gave SR-BI HDL uptake 117*, Kir21 block 0.66, ANO1 block inactive, DNA FID counter -20, TMEM16A act inactive and SR-BI uptake up -117.
COc1cc(C(=S)N2CCN(c3ccccc3Cl)CC2)cc(O)c1O was read as SR-BI HDL uptake -3, Kir21 block 0.04, ANO1 block inactive, DNA FID counter -11, TMEM16A act inactive and SR-BI uptake up 3.
For Cc1cccc(NC(=O)c2cc(-c3cc(C)cc(C)c3O)n[nH]2)c1 the results were SR-BI HDL uptake 72*, Kir21 block 0, ANO1 block inactive, DNA FID counter -5, TMEM16A act inactive and SR-BI uptake up -72.
C[C@H]1CN=C(Nc2ccccc2)N1CCC1CCCC1 was read as SR-BI HDL uptake -15, Kir21 block 1, ANO1 block inactive, DNA FID counter -6, TMEM16A act inactive and SR-BI uptake up 15.
For Cn1nnnc1SCCNC(=O)C1CCC(=O)N(Cc2ccc(Cl)cc2)C1 (configuration not stated) the results were SR-BI HDL uptake -2, Kir21 block -0.8, ANO1 block inactive, DNA FID counter -13, TMEM16A act inactive and SR-BI uptake up 2.
CCN1CCN(c2cc(C(C)C)nc3c(-c4ccccc4)c(C)nn23)CC1 was read as Kir21 block -8.1*, ANO1 block inactive, DNA FID counter 27 and TMEM16A act inactive.
Screening CC(=O)c1ccc(NC(=O)COC(=O)CCC(=O)c2cccs2)cc1 returned SR-BI HDL uptake -270, Kir21 block 0, ANO1 block inactive, DNA FID counter -9, TMEM16A act inactive and SR-BI uptake up 270*.
